Source: ChEMBL document CHEMBL1671635, “Effect of protein binding on the pharmacological activity of highly bound antibiotics” (Antimicrob Agents Chemother, 2008)
Converted amounts (≈) assume the structure as drawn. The source made the active and inactive calls. The calls are words filed in the database; no cut-off is given here.

What was measured:
Plasma [1] = experiment: Protein binding in pooled human plasma by microdialysis; type: ADME, cell-free
In short: (§1)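 In vitro microdialysis at 20, 40, 80, 160 and 320 μg/ml drug, in triplicate, at 37°C. Matrices were THB with 40 g/liter BSA or HSA, pooled adult bovine serum, or untreated pooled human plasma. Probes were perfused with lactated Ringer at 2.0 μl/min, with recovery set in Ringer alone. Samples were taken over a 30-min period and assayed by HPLC-UV. Binding = 1 − dialysate/(recovery × total).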

Albumin [2] = target: Albumin (Homo sapiens, UniProt P02768); experiment: Binding affinity to human serum albumin in THB medium containing 40 g/L HSA; type: ADME; conditions: human serum albumin (40 g/L) in THB medium, read-out: PB (converted); in short: as §1
Chain of Albumin (Homo sapiens, UniProt P02768) (P02768 whole entry): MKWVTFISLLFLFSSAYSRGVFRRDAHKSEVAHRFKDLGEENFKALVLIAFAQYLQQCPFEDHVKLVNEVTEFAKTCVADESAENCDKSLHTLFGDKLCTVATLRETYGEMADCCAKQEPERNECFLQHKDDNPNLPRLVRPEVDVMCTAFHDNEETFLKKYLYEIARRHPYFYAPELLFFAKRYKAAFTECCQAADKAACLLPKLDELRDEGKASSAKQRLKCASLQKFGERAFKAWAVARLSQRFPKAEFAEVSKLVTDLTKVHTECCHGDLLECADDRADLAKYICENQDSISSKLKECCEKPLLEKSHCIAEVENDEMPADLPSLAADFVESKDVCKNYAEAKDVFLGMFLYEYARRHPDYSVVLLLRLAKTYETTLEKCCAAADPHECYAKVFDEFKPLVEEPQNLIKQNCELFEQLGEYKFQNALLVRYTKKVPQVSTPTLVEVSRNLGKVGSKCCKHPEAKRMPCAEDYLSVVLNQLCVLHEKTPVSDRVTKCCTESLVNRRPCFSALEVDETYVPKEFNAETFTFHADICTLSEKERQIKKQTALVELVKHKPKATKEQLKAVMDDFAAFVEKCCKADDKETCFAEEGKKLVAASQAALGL

Albumin [3] = target: T1, Albumin (Bos taurus, UniProt P02769); experiment: Binding affinity to pooled adult bovine serum albumin; type: ADME; conditions: cattle, read-out: PB (converted); in short: as §1
T1 sequence (P02769 whole entry): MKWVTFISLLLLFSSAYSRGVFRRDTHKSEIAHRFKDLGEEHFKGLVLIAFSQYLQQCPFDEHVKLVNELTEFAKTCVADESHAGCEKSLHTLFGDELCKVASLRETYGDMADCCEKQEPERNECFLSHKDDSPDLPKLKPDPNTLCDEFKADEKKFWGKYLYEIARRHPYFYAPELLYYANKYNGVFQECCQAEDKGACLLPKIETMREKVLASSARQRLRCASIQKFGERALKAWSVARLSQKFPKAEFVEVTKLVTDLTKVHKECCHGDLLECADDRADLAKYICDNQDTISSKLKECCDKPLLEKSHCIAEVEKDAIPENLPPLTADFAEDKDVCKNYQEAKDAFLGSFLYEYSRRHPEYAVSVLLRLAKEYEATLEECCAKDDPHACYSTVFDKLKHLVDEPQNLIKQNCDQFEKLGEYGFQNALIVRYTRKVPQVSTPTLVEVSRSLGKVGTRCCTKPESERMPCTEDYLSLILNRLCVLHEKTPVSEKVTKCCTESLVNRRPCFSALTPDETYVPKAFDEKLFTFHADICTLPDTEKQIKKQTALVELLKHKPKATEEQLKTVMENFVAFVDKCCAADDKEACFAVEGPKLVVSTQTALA

Albumin [4] = target: T1, Albumin; experiment: Binding affinity to bovine serum albumin in THB medium containing 40 g/L BSA; type: ADME; conditions: cattle, bovine serum albumin (40 g/L) in THB medium; read-out: PB (converted); in short: as §1
[5] = Plasma protein binding in human at < 100 ug/ml; type: ADME, cell-free; conditions: read-out: PPB (converted)
Plasma [6] = experiment: Plasma protein binding in human at 400 ug/ml; type: ADME, cell-free
[7] = Plasma protein binding in healthy human 1t […], iv administered as single dose by LC-MS-MS method; type: ADME, organism-based; conditions: read-out: PPB (converted)
Escherichia coli [8] = experiment: Antimicrobial activity against Escherichia coli ATCC 25922 by serial dilution twofold broth microdilution method; type: functional; conditions: in the assay text read “macrodilution” for “microdilution”
In short: (§2)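 Broth macrodilution, serial twofold dilutions, run per CLSI guidelines. Media were MHB (E. coli) or THB (S. pneumoniae), used with or without 40 g/liter BSA or HSA; supplemented broth was 0.2-μm filtered and adjusted to pH 7.4. Inoculum came from overnight 5% sheep blood agar colonies set to 0.5 McFarland in saline and diluted in broth to ~5 × 10⁵ CFU/ml. Six determinations; values reported as modes.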

Escherichia coli [9] = experiment: Antimicrobial activity against Escherichia coli ATCC 25922 by serial dilution twofold broth microdilution method in presence of 40 g/L bovine serum albumin; type: functional; conditions: in the assay text read “macrodilution” for “microdilution”; in short: as §2
Streptococcus pneumoniae [10] = experiment: Antimicrobial activity against penicillin-sensitive Streptococcus pneumoniae ATCC 6303 by serial dilution twofold broth microdilution method; type: functional; conditions: in the assay text read “macrodilution” for “microdilution”; in short: as §2
Streptococcus pneumoniae [11] = experiment: Antimicrobial activity against penicillin-sensitive Streptococcus pneumoniae ATCC 6303 by serial dilution twofold broth microdilution method in presence of 40 g/L bovine serum albumin; type: functional; conditions: in the assay text read “macrodilution” for “microdilution”; in short: as §2
Streptococcus pneumoniae [12] = experiment: Antimicrobial activity against penicillin-sensitive Streptococcus pneumoniae ATCC 6303 by serial dilution twofold broth microdilution method in presence of 40 g/L human serum albumin; type: functional; conditions: in the assay text read “macrodilution” for “microdilution”; in short: as §2
Escherichia coli [13] = experiment: Bactericidal activity against Escherichia coli ATCC 25922 at 8 times MIC after 24 hrs by time kill analysis; type: functional, organism-based
Streptococcus pneumoniae [14] = experiment: Bactericidal activity against penicillin-sensitive Streptococcus pneumoniae ATCC 6303 at 8 times MIC after 24 hrs by time kill analysis; type: functional, organism-based
Escherichia coli [15] = experiment: Antimicrobial activity against Escherichia coli ATCC 25922 assessed as maximum killing rate constant; type: functional
In short: (§3)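 Constant-concentration time-kill curves, 6 h, in triplicate. […] Inoculum of ~5 × 10⁵ CFU/ml was grown 2 h before drug was added. Samples taken 0–6 h were counted by droplet plating after 20–24 h at 37°C. A two-compartment model (susceptible plus persister cells) was fitted simultaneously across conditions to obtain growth and maximal kill rate constants.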

Streptococcus pneumoniae [16] = experiment: Antimicrobial activity against penicillin-sensitive Streptococcus pneumoniae ATCC 6303 assessed as maximum killing rate constant; type: functional; in short: as §3
Escherichia coli [17] = experiment: Antimicrobial activity against Escherichia coli ATCC 25922 assessed as growth rate constant; type: functional; in short: as §3
Streptococcus pneumoniae [18] = experiment: Antimicrobial activity against penicillin-sensitive Streptococcus pneumoniae ATCC 6303 assessed as growth rate constant; type: functional; in short: as §3
Escherichia coli [19] = experiment: Antimicrobial activity against Escherichia coli ATCC 25922; type: functional, organism-based; in short: as §2
Escherichia coli [20] = experiment: Antimicrobial activity against Escherichia coli ATCC 25922 in presence of bovine serum albumin; type: functional, organism-based; in short: as §2
Escherichia coli [21] = experiment: Antimicrobial activity against Escherichia coli ATCC 25922 by in presence of human serum albumin; type: functional, organism-based; in short: as §2
Streptococcus pneumoniae [22] = experiment: Antimicrobial activity against penicillin-sensitive Streptococcus pneumoniae ATCC 6303; type: functional, organism-based; in short: as §2
Streptococcus pneumoniae [23] = experiment: Antimicrobial activity against penicillin-sensitive Streptococcus pneumoniae ATCC 6303 in presence of bovine serum albumin; type: functional, organism-based; in short: as §2
Streptococcus pneumoniae [24] = experiment: Antimicrobial activity against penicillin-sensitive Streptococcus pneumoniae ATCC 6303 in presence of human serum albumin; type: functional, organism-based; in short: as §2
Escherichia coli [25] = experiment: Antimicrobial activity against Escherichia coli ATCC 25922 by serial dilution twofold broth macrodilution method in presence of 40 g/L human serum albumin
Escherichia coli [26] = experiment: Bactericidal activity against Escherichia coli ATCC 25922 at 8 times MIC after 24 hrs by time kill analysis in presence of 40 g/L human serum albumin; type: functional, organism-based
Streptococcus pneumoniae [27] = experiment: Bactericidal activity against penicillin-sensitive Streptococcus pneumoniae ATCC 6303 at 8 times MIC after 24 hrs by time kill analysis in presence of 40 g/L human serum albumin; type: functional, organism-based
Escherichia coli [28] = experiment: Bactericidal activity against Escherichia coli ATCC 25922 at 8 times MIC after 6 hrs by time kill analysis in presence of 40 g/L bovine serum albumin
Streptococcus pneumoniae [29] = experiment: Bactericidal activity against penicillin-sensitive Streptococcus pneumoniae ATCC 6303 at 8 times MIC after 6 hrs by time kill analysis in presence of 40 g/L bovine serum albumin

Compound | PPB (Plasma [1]) | fraction unbound (Albumin [2]) | fraction unbound (Albumin [3]) | fraction unbound (Albumin [4]) | fraction unbound [7] | MIC (Escherichia coli [8]) | MIC (Escherichia coli [9]) | MIC (Streptococcus pneumoniae [10]) | MIC (Streptococcus pneumoniae [11]) | MIC (Streptococcus pneumoniae [12]) | Activity (Escherichia coli [13]) | Activity (Streptococcus pneumoniae [14]) | Kkmax (Escherichia coli [15]) | Kkmax (Streptococcus pneumoniae [16]) | Ks (Escherichia coli [17]) | Ks (Streptococcus pneumoniae [18]) | EC50 (Escherichia coli [19]) | EC50 (Escherichia coli [20]) | EC50 (Escherichia coli [21]) | EC50 (Streptococcus pneumoniae [22]) | also measured
CO/N=C(\C(=O)N[C@@H]1C(=O)N2C(C(=O)O)=C(CSc3nc(=O)c(=O)[nH]n3C)CS[C@H]12)c1csc(N)n1 [CEFTRIAXONE] | 76.8% | 0.431 | 0.693 | 0.798 | 0.17 | – | – | – | – | – | – | – | – | – | – | – | – | – | – | – | fraction unbound [5]: 0.1; PPB (Plasma [6]): 60%
C[C@@H](O)[C@H]1C(=O)N2C(C(=O)O)=C(S[C@@H]3CN[C@H](C(=O)Nc4cccc(C(=O)O)c4)C3)[C@H](C)[C@H]12 [ERTAPENEM] | 73.8% | 0.822 | 0.617 | 0.876 | 0.16 | 0.015 µg/mL (≈ 0.0315 µM) | 0.015 µg/mL | 0.025 µg/mL (≈ 0.0526 µM) | 0.025 µg/mL | 0.025 µg/mL | Active | Active | 6.02 h⁻¹ | 3.28 h⁻¹ | 2.76 h⁻¹ | 2.28 h⁻¹ | 0.01 µg/mL (≈ 0.021 µM) | 0.02 µg/mL | 0.014 µg/mL | 10 ng/mL (≈ 0.021 µM) | EC50 (Streptococcus pneumoniae [23]): 0.01 µg/mL; EC50 (Streptococcus pneumoniae [24]): 0.019 µg/mL; MIC (Escherichia coli [25]): 0.03 µg/mL
CO/N=C(\C(=O)N[C@@H]1C(=O)N2C(C(=O)O)=C(CSc3nc(=O)c(O)nn3C)CS[C@H]12)c1csc(N)n1 [CEFTRIAXONE] | – | – | – | – | – | 0.064 µg/mL (≈ 0.115 µM) | 0.064 µg/mL | 0.01 µg/mL (≈ 0.018 µM) | 0.02 µg/mL | 0.16 µg/mL | Active | Active | 6.34 h⁻¹ | 3.59 h⁻¹ | 2.4 h⁻¹ | 1.56 h⁻¹ | 0.027 µg/mL (≈ 0.0487 µM) | 0.057 µg/mL | 1.1 µg/mL | 4 ng/mL (≈ 0.00721 µM) | Activity (Escherichia coli [26]): inactive; Activity (Streptococcus pneumoniae [27]): inactive; EC50 (Streptococcus pneumoniae [23]): 0.015 µg/mL; EC50 (Streptococcus pneumoniae [24]): 0.084 µg/mL; Activity (Escherichia coli [28]): inactive; MIC (Escherichia coli [25]): 2 µg/mL; Activity (Streptococcus pneumoniae [29]): inactive
